Laboratory results as given in ChEMBL document CHEMBL2057190, “Short synthesis and antimalarial activity of fagaronine” (Bioorg Med Chem, 2012).

Columns and labels:
[1] = test system: Plasmodium vinckei petteri; assay: Antiplasmodial activity Plasmodium vinckei petteri infected in CD mouse assessed as suppression of parasitaemia at 1 mg/kg/day, ip administered from day 0 to day 3 and measured on day 4 by Giemsa staining relative to control; assay type: functional; settings: route intraperitoneal
Outline: (§1)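 Female CD mice (mean weight 20 2 g) were infected on day 0 with 10⁶ P. vinckei petteri-infected red cells in RPMI. Groups of five received drug intraperitoneally daily from day 0 to 3. On day 4, parasitaemia was counted on Giemsa-stained smears (at least 5000 erythrocytes). Inhibition % = (control − treated)/control × 100, with RPMI-only mice as controls. ED₅₀ was taken as the dose giving 50% inhibition.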

[2] = Selectivity ratio of IC50 for african green monkey Vero cells to IC50 for […] Plasmodium falciparum FcB1/ Columbia; assay type: ADME, cell-based; settings: read-out: Ratio IC50
Outline: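 Selectivity index = Vero IC₅₀ / FcB1 IC₅₀. Vero cells were grown as for P. falciparum but with 10% foetal calf serum in place of 5% human serum, exposed to increasing concentrations for 48 h, and growth read by [³H]-hypoxanthine incorporation against untreated wells (100%). Doxorubicin served as control.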

[3] = test system: Plasmodium vinckei petteri; assay: Antiplasmodial activity Plasmodium vinckei petteri infected in CD mouse assessed as survival of infected mouse at 1 mg/kg/day, ip administered from day 0 to day 3 and measured on day 4 (reference value: 9.5 days); assay type: functional; settings: route intraperitoneal
Plasmodium falciparum [4] = assay: Antiplasmodial activity against chloroquine-resistant Plasmodium falciparum FcB1/Columbia assessed as [3H]hypoxanthine incorporation after 48 hrs; assay type: functional, organism-based
Outline: (§2)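 P. falciparum was cultured per Trager–Jensen with modifications and synchronised by magnetic concentration plus 5% sorbitol lysis. Cultures, mostly at ring stage, were exposed to increasing drug dilutions in triplicate for 48 h. Growth was measured by [³H]-hypoxanthine incorporation to give IC₅₀. Values are means of two independent experiments run in triplicate.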

[5] = test system: Plasmodium vinckei petteri; assay: Antiplasmodial activity Plasmodium vinckei petteri infected in CD mouse assessed as survival of infected mouse at 5 mg/kg/day, ip administered from day 0 to day 3 and measured on day 4 (reference value: 9.5 days); assay type: functional; settings: route intraperitoneal
[6] = test system: Plasmodium vinckei petteri; assay: Antiplasmodial activity Plasmodium vinckei petteri infected in CD mouse assessed as suppression of parasitaemia at 5 mg/kg/day, ip administered from day 0 to day 3 and measured on day 4 by Giemsa staining relative to control; assay type: functional; settings: route intraperitoneal; outline: as §1
[7] = test system: Plasmodium vinckei petteri; assay: Antiplasmodial activity Plasmodium vinckei petteri infected in CD mouse assessed as survival of infected mouse at 10 mg/kg/day, ip administered from day 0 to day 3 and measured on day 4 (reference value: 9.5 days); assay type: functional; settings: route intraperitoneal
[8] = test system: Plasmodium vinckei petteri; assay: Antiplasmodial activity Plasmodium vinckei petteri infected in CD mouse assessed as suppression of parasitaemia at 10 mg/kg/day, ip administered from day 0 to day 3 and measured on day 4 by Giemsa staining relative to control; assay type: functional; settings: route intraperitoneal; outline: as §1
[9] = test system: Plasmodium vinckei petteri; assay: Antiplasmodial activity Plasmodium vinckei petteri infected in ip dosed CD mouse assessed as suppression of parasitaemia administered from day 0 to day 3 and measured on day 4 by Giemsa staining; assay type: functional; outline: as §1
Vero = assay: Cytotoxicity against african green monkey Vero cells; assay type: cell-based; settings: Chlorocebus sabaeus
Plasmodium falciparum [10] = assay: Antiplasmodial activity against chloroquine-sensitive Plasmodium falciparum 3D7 assessed as [3H]hypoxanthine incorporation after 48 hrs; assay type: functional, organism-based; outline: as §2
[11] = test system: Plasmodium vinckei petteri; assay: Antiplasmodial activity Plasmodium vinckei petteri infected in CD mouse assessed as suppression of parasitaemia at 2.5 mg/kg/day, ip administered from day 0 to day 3 and measured on day 4 by Giemsa staining relative to control; assay type: functional; settings: route intraperitoneal; outline: as §1
Mus musculus = assay: Toxicity in CD mouse infected with Plasmodium venckei petteri at 10 mg/kg/day, ip administered from day 0 to day 3; assay type: organism-based; design: route intraperitoneal; settings: in vivo
Outline: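 CD female mice infected with 10⁶ P. vinckei petteri-infected red cells were given drug ip daily on days 0–3 and observed for signs of acute toxicity. Survival was followed for 13 days post-infection.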

Plasmodium falciparum [12] = assay: Antiplasmodial activity against chloroquine-resistant Plasmodium falciparum FcM29 assessed as [3H]hypoxanthine incorporation after 48 hrs; assay type: functional, organism-based; outline: as §2
[13] = test system: Plasmodium vinckei petteri; assay: Antiplasmodial activity Plasmodium vinckei petteri infected in CD mouse assessed as survival of infected mouse at 2.5 mg/kg/day, ip administered from day 0 to day 3 and measured on day 4 (reference value: 9.5 days); assay type: functional; settings: route intraperitoneal

SMILES | inhibition in vivo at 1 mg/kg/day [1] [%] | selectivity ratio [2] | MSD [3] [days] | IC50 (Plasmodium falciparum [4]) [nM] | MSD [5] [days] | inhibition in vivo at 5 mg/kg/day [6] [%] | MSD [7] [days] | inhibition in vivo at 10 mg/kg/day [8] [%] | ED50 [9] [mg/kg/day] | IC50 (Vero) [µM] | IC50 (Plasmodium falciparum [10]) [nM] | inhibition in vivo at 2.5 mg/kg/day [11] [%] | Activity (Mus musculus) | IC50 (Plasmodium falciparum [12]) [nM] | MSD [13] [days]
COc1cc2c(ccc3c4cc(OC)c(OC)cc4c[n+](C)c23)cc1O.[I-] [FAGARONINE IODIDE] | 4.8 | > 1400 | 8.6 | 14.9 | 10.7 | 38.1 | >13 | 91.5 | 6 | > 21 | 7.6 | 27 | Non-toxic | 7.4 | 11.5
COc1cccc2c1C(=O)c1c(O)c3c(c(O)c1C2=O)C[C@@](O)(C(=O)CO)C[C@@H]3O[C@H]1C[C@H](N)[C@H](O)[C@H](C)O1 [DOXORUBICIN] | – | – | – | – | – | – | – | – | – | 6.4 | – | – | – | – | –
CCN(CC)CCCC(C)Nc1ccnc2cc(Cl)ccc12 (configuration not stated) [CHLOROQUINE] | 3.2 | – | 9.5 | – | – | – | >13 | 94.8 | 5.5 | > 50 | – | – | – | – | –
